System: MS2 coat protein
Test: apparent Kd, MS2 coat protein; higher = weaker binding; RNA-MaP array; FMN 200 µM where present
In short: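 Designs were transcribed by stalled E. coli RNA polymerase on Illumina sequencing-chip clusters. They were titrated with SNAP-549-labelled MS2 coat protein from 0.7 or 1.5 nM, doubling to 3 µM, without and then with constant ligand. Buffer: 100 mM Tris-HCl pH 7.5, 80 mM KCl, 4 mM MgCl2, BSA, DTT, yeast tRNA, Tween-20. Green signal was normalised to red-channel RNA signal and control-cluster median Fmax. Apparent Kd is the median of filtered per-cluster binding-curve fits.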

[1] = designed as: ON switch for flavin mononucleotide, no ligand
[2] = ligand present: flavin mononucleotide, designed as: ON switch for flavin mononucleotide
[3] = designed as: OFF switch for flavin mononucleotide, no ligand
[4] = ligand present: flavin mononucleotide, designed as: OFF switch for flavin mononucleotide

Sequence	apparent Kd [1]	apparent Kd [2]	apparent Kd [3]	apparent Kd [4]
GAGUUUACGUUUGACACUUAGCGAGAGGAUAUGGAAAACAAGACAUGAGGAUCACCCAUGUACUAUCAGAAGGCUCGAGUACGA	8.92 nM	5.69 nM	–	–
GAUAAACAUGAGGAUCACCCAUGUCAGGAUAUGCGCUAGCUAGCUAGCUAGCUAGCUAGCAGAAGGGACACUAC	–	–	19.5 nM	35 nM
GAUAAGCUAGGAUAUACAUAUUAUUUAAUAUCCUCAUUAAUACAUGAGGAUCACCCAUGUAGAAGGAGCAAUAG	–	–	127 nM	272 nM
GAUAAGGGAGGAUAUACGGAACGGUUUAUGCUCAGUGAGGCACAUGAGGAUCACCCAUGUAGAAGGCCCGACAG	–	–	28.2 nM	120 nM
GAUAGGACAGAGAAGGUACGUGCUAGAGAUACUAGCAAAAUACCUCAACAUGAGGAUCACCCAUGUAAGGAUAUCUGUCCUAUC	–	–	5.7 nM	6.19 nM
GAUCCACAUGAGGAUCACCCAUGUGAGGAUAUGAUACUAUGUACUUCGGUACAUAGUAUCAGAAGGCACAGGUC	–	–	51.4 nM	160 nM
GAUUAACAUGAGGAUCACCCAUGUGAGGAUAUGAACUUGCCCACUUUCCCUUUAGAGUUUAGAAGGCGCAUUCU	–	–	29.8 nM	30.6 nM
GAUUAGCUUGGAGGAUAUGGUACGGGCAGCUAACCAGAAGGCCAAGAACAUGAGGAUCACCCAUGUGCCGUUGGCCAUGGGAGG	–	–	37.1 nM	13.2 nM
GCACAUGAUACAGGAUAUGUAUUGGAAUUUAUAAUGAGUUAUAUAAUAUUUACAGAAGGGUAUACAUGAGGAUCACCCAUGUGC	–	–	30.7 nM	23 nM
GCACAUGAUACAGGAUAUGUAUUGGUAUUUAUAUACAGUUAUAUAAUAUUUACAGAAGGGUAUACAUGAGGAUCACCCAUGUGC	–	–	81.3 nM	41.7 nM
GCACAUGGCAUAGGAUAUAGAACGAUAGUUGAAAUAGAUUGUUGGAAUUUACUAGAAGGAUGAGACAUGAGGAUCACCCAUGUA	34.9 nM	28.6 nM	–	–
GCACAUUUGUAAGGAUAUACAACAUGAGGAUCACCCAUGUGAUUGAAUUUAGUAGAAGGUACAGAAAUGAGUAUCACUUUUGUA	16.8 nM	10.9 nM	–	–
GCACGACAUGUAGGAUAUCGAGCGCCGAGCGCUCGAGAAGGACAUGAGGAUCACCCAUGUAUUCCGAGUGAGUCAGGUCGUGCA	–	–	17.5 nM	23.4 nM
GCACGGCAUGUAGGAUAUCGAGCGCCGGGCGCUCGAGAAGGACAUGAGGAUCACCCAUGUGCUCACAGUGAGUGAGUGCUGUGC	–	–	19.6 nM	37.4 nM
GCACGGUAUGUAGGAUAUGCAUAGCAUUGCUAUGCAGAAGGACAUGAGGAUCACCCAUGUAUGUAUUCCAUACUAAUCCCGUGG	–	–	5.38 nM	5.72 nM
GCACGUGGACAGAAGGCGACAUGAGGAUCACCCAUGUUGGCUCGGGUAUGACCAAUCCGCAUGAUCGAGGAUAUGUCUGCGGGC	–	–	264 nM	15.9 nM
GCACUGGAUGUAGGAUAUCAGGACGAUAAGUCCUGAGAAGGACAUGAGGAUCACCCAUGUAAACCUCACCAGUGCUAUAAUAUA	–	–	15.5 nM	21.1 nM
GCACUGGAUGUAGGAUAUCAGGACGAUAAGUCCUGAGAAGGACAUGAGGAUCACCCAUGUAACUCAAACCAGUGCUAUAAUAUA	–	–	16.2 nM	27.2 nM
GCACUGGAUGUAGGAUAUCAGGACGAUAAGUCCUGAGAAGGACAUGAGGAUCACCCAUGUCUCAAGAAACCAGUGCAUAAUAUA	–	–	13 nM	15.9 nM
GCACUGGAUGUAGGAUAUCAGGACGAUAAGUCCUGAGAAGGACAUGAGGAUCACCCAUGUGAAUAAACCAGUGCAAAUAAUAUA	–	–	12.5 nM	32.3 nM
GCACUGGAUGUAGGAUAUCAGGACGAUAAGUCCUGAGAAGGACAUGAGGAUCACCCAUGUGCUUAAACCAGUGCAUAUAAUAUA	–	–	12.2 nM	18.4 nM
GCACUUAGAGUUGAACCGUUUCGAACAUGAGGAUCACCCAUGUAGGAUAUGCUAAUAGUAUUGAAGCAGAAGGACAAUAAGUGC	–	–	6.43 nM	6.05 nM
GCACUUUUAUUUGAACCGAUACGAACAUGAGGAUCACCCAUGUAGGAUAUGCUUAAAGUUGUGAUGCAGAAGGACAUUUAGUGC	–	–	9.18 nM	10.7 nM
GCAGAUCAAGUGAGGAUAUCGUCUACCUCGGUAGUCGAGAAGGCACAUGAGGAUCACCCAUGUGAUUGAUCUGC	–	–	18.5 nM	25.9 nM
GCAGCAAUCUAAAACAUGAGGAUCACCCAUGUCGAGAGAUAUGAGGAUAUGCAUCGGAUGAAGAUGCAGAAGGCAUUGUGCUGC	8.66 nM	6.35 nM	–	–
GCAGCACUUUAUUACAUGAGGAUCACCCAUGUCGAUUGUUAUGAGGAUAUGCAUCGGAUGAAGAUGCAGAAGGCAUUGUGCUGC	7.24 nM	6.04 nM	–	–
GCAGGAUAAGUCAGGAUAUACCUAUGGAUACAUAGGUAGAAGGGACAUGAGGAUCACCCAUGUGACUCGCCUGC	–	–	29.5 nM	100 nM
